NR2E3 ag-1: activates human photoreceptor nuclear receptor NR2E3. hit rate 0.12% among 320,000. GST-NR2E3/biotin-RetCOR TR-FRET, 1536-well. Q9Y5X4. inhibition of corepressor binding, % at 4.78 µM;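 active = percent inhibition above the cutoff of mean plus 3 SD of all tested compounds, set per screening campaign, cut at about 20% in these data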
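System: GST-tagged NR2E3 plus biotinylated RetCOR corepressor; Buffer or medium: pH 7.5 Tris-based buffer; Probe or stimulus: RetCOR corepressor, biotinylated, 7 nM; Doses: compound at 4.8 µM, single dose; Schedule: 5 h incubation at 4 °C; Technique: time-resolved FRET; Evaluation: percent inhibition of TR-FRET ratio; Replication: one well per compound, singlicate testing.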
NR1D1 modulator: modulators of human Rev-erb alpha DNA binding. Rev-erbα–FITC-DNA binding, fluorescence polarization, 90 min. AID 1259318. hit rate 0.79% among 370,000. P20393. activity, % at 10 µM;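 active = activity above about 14%, limit read from the data; passing the limit was not always enough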
Target sequence (P20393 whole entry, looked up): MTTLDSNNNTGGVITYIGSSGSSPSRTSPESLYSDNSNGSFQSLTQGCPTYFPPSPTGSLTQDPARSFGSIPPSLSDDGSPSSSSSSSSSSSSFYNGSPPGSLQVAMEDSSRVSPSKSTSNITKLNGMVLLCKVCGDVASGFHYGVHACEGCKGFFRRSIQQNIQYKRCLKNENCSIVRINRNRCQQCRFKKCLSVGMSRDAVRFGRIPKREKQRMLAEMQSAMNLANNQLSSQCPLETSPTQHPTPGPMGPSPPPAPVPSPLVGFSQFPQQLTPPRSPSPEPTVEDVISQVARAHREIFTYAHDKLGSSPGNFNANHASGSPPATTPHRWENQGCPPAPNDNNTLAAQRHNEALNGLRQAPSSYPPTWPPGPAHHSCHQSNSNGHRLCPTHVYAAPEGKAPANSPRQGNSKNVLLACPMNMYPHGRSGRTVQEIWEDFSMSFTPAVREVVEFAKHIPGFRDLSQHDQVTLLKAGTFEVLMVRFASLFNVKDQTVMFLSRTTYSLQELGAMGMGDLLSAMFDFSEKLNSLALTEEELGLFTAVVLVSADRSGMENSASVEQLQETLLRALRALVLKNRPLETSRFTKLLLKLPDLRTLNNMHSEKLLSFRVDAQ
Neddyl block: inhibitors of human cullin neddylation; hit rate 0.58% among 360,000; AID 651699; calls only at 25 µM; TR-FRET cullin neddylation, biochemical; P61081+Q13564; in the data active = inhibition above about 36%
PG9 binder: small molecules binding HIV-1 gp120 antibody PG9; AID 624416; TR-FRET gp120-PG9 antibody binding; hit rate 0.43% among 360,000; inhibition, % at 6.7 µM; in the data active = inhibition above about 8.5%
NR2E3 ag-2: human photoreceptor-specific nuclear receptor agonism; Q9Y5X4; CHO-S Gal4-NCOR/VP16-NR2E3 two-hybrid, luciferase; inhibition of corepressor binding, % at 3.98 µM; hit rate 0.35% among 360,000; AID 602229;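 active = inhibition above the mean of all tested compounds plus 3 SD, cut at about 70% in these data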;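 note: higher means lower luciferase signal from less NR2E3 corepressor binding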
Neddyl conf: confirmation of human cullin neddylation inhibitors | AID 652217 | TR-FRET cullin neddylation biochemical assay | calls only at 25 µM | shares compounds with Neddyl block | hit rate 13% among 1,800; in the data active = inhibition above about 40%;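 note: neddylation substrate is the cullin 1 ring ligase complex with SKP2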
NR1D1 mod conf: confirmation of modulators of human Rev-erb alpha DNA binding. Rev-erb alpha FITC-DNA binding, fluorescence polarization, 90 min. activation, % at 25 µM. hit rate 61% among 3,000. shares compounds with NR1D1 modulator;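 active = activation at or above a set limit, or at least 3 SD above the negative control mean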
RORg DNA counter: affects RORgamma DNA binding in a Rev-erb alpha counter-screen. shares compounds with NR1D1 modulator. purified RORgamma protein-FITC-DNA binding, fluorescence polarization. IC50, µM. hit rate 8% among 910;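 active = Compounds whose fitted half-maximal concentration for disrupting protein-DNA binding is below 10 micromolar; the record names Rev-erb in its text, so the target is in doubt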
A number is an active result. Shown are actives, neighbours in structure and some others; about 2% of the full set was active somewhere.

Results for COc1ccc(C2CC(c3cccs3)=NN2C(=O)CSC2=NCCS2)cc1 (stereo not given) ?
NR2E3 ag-1: inactive; NR1D1 modulator: 14.4; Neddyl block: active; PG9 binder: inactive; NR2E3 ag-2: inactive; Neddyl conf: inactive; NR1D1 mod conf: inactive

How did Cc1ccc2nc(NC(=O)c3ccc4ncsc4c3)sc2c1 do in these assays?
NR2E3 ag-1: inactive; NR1D1 modulator: 34.2; Neddyl block: inactive; PG9 binder: inactive; NR2E3 ag-2: inactive; NR1D1 mod conf: 23.9

What do the screens show for `O=c1cc(-c2ccccc2)oc2ccc(O)cc12`?
NR2E3 ag-1: inactive; NR1D1 modulator: inactive; Neddyl block: inactive; PG9 binder: inactive; NR2E3 ag-2: inactive

Results for O=C(c1ccc(Br)o1)N1N=C(c2ccc(Cl)cc2)CC1c1ccco1 (stereo not given) ?
NR2E3 ag-1: inactive; NR1D1 modulator: 24; Neddyl block: inactive; PG9 binder: inactive; NR2E3 ag-2: inactive; NR1D1 mod conf: inactive

What do the screens show for `COC(=O)c1ccc(Cn2ccc3ccc(-c4ccc5ccn(C(=O)c6ccccc6C)c5c4)cc32)cc1`?
NR1D1 modulator: 30; NR1D1 mod conf: 42; RORg DNA counter: inactive

What do the screens show for `OC(c1cccc(Cl)c1)c1ncc(-c2ccc(C(F)(F)F)cc2)[nH]1` (stereo not given)?
Neddyl block: inactive; NR2E3 ag-2: inactive

Results for CCCc1nc(SCC(=O)NC2CC2)c2c(C)c(C)sc2n1 ?
NR2E3 ag-1: inactive; NR1D1 modulator: 21.6; Neddyl block: inactive; PG9 binder: inactive; NR2E3 ag-2: inactive; NR1D1 mod conf: inactive

How did COCCCNC(=O)CN1C(=O)C2CCCCN2C(=O)c2ccccc21 (stereo not given) do in these assays?
NR1D1 modulator: inactive

Results for Cc1cc(NC(=O)c2ccc(S(=O)(=O)N3CCCC3)cc2)nc2c1c(=O)oc1ccccc12 ?
NR1D1 modulator: 35.9; Neddyl block: inactive; PG9 binder: inactive; NR2E3 ag-2: inactive; NR1D1 mod conf: inactive

What do the screens show for `COc1ccc(C(=O)N(C)[C@H]2C[C@H]3c4[nH]c5cccc(-c6ccccc6)c5c4CCN3C[C@H]2[C@H](C)O)cc1`?
NR1D1 modulator: inactive

How did CCCc1cc2c(=O)c(-c3ccccn3)c(C)oc2cc1O do in these assays?
NR2E3 ag-1: inactive; NR1D1 modulator: inactive; Neddyl block: active; PG9 binder: inactive; NR2E3 ag-2: inactive; Neddyl conf: inactive

How did O=C(NCC1COc2ccccc2O1)c1ccc(NC(=O)c2cccc(F)c2)cc1 (stereo not given) do in these assays?
NR1D1 modulator: inactive

Results for CCOC(=O)c1c(CN(CC)CC)oc2cc(Br)c(O)cc12 ?
NR2E3 ag-1: inactive; NR1D1 modulator: inactive; Neddyl block: inactive; PG9 binder: inactive; NR2E3 ag-2: inactive

How did COc1ccc(S(=O)(=O)Nc2cc(S(=O)(=O)N3CCOCC3)ccc2OC)cc1 do in these assays?
NR1D1 modulator: inactive; Neddyl block: inactive; PG9 binder: inactive; NR2E3 ag-2: inactive

Results for COc1ccc(-c2oc3ccc(-c4cc(OC)c(OC)c(OC)c4)cc3c2C(=O)c2ccc(OC)nc2)cc1 ?
NR2E3 ag-1: inactive; NR1D1 modulator: 22; Neddyl block: inactive; PG9 binder: inactive; NR2E3 ag-2: inactive; NR1D1 mod conf: inactive

How did N#Cc1cc(-c2ccccc2)oc1/N=C/c1ccccc1O do in these assays?
NR2E3 ag-1: inactive; NR1D1 modulator: inactive; PG9 binder: inactive; NR2E3 ag-2: inactive

Results for S=C(Nc1ccccc1I)OC1CCC12CCC(c1ccccc1)CC2 (stereo not given) ?
NR1D1 modulator: inactive

How did CCC1CCCCN1C(=S)NN=C(C)c1ccccn1 (stereo not given) do in these assays?
NR1D1 modulator: inactive; PG9 binder: inactive

How did COc1ccc(/C=C2/SC(=O)N(CC(=O)Nc3cc(C)on3)C2=O)cc1OC do in these assays?
NR2E3 ag-1: inactive; NR1D1 modulator: 49.5; Neddyl block: inactive; PG9 binder: inactive; NR2E3 ag-2: inactive; NR1D1 mod conf: 26.6

What do the screens show for `COc1cc2cc(C(=O)N3CCOCC3)cc(-c3ccc(C)cc3)c2cc1OC`?
NR2E3 ag-1: inactive; NR1D1 modulator: inactive; Neddyl block: inactive; PG9 binder: inactive; NR2E3 ag-2: inactive

How did Cc1cc(=O)oc2c(C)c(OCC(=O)N(C)C)ccc12 do in these assays?
NR2E3 ag-1: inactive; NR1D1 modulator: inactive; Neddyl block: active; PG9 binder: inactive; NR2E3 ag-2: inactive; Neddyl conf: inactive

What do the screens show for `COc1ccccc1-c1noc(CCCC(=O)NC2CCCC2)n1`?
NR2E3 ag-1: inactive; NR1D1 modulator: inactive; Neddyl block: inactive; PG9 binder: inactive; NR2E3 ag-2: inactive

Results for CCOC(=O)/C(C#N)=C/Nc1ccsc1C(=O)OC ?
NR2E3 ag-1: inactive; NR1D1 modulator: 22.5; Neddyl block: inactive; PG9 binder: inactive; NR2E3 ag-2: inactive; NR1D1 mod conf: inactive

What do the screens show for `O=C(CSc1nc2ccccc2n1Cc1ccccc1)NN=Cc1c[nH]c2ccccc12`?
NR1D1 modulator: inactive

How did CCCCc1nc2sc3c(=O)[nH]cnc3c2c2c1CCCC2 do in these assays?
NR2E3 ag-1: inactive; NR1D1 modulator: inactive; Neddyl block: inactive; PG9 binder: inactive; NR2E3 ag-2: inactive

What do the screens show for `O=C1/C(=C\c2cc(Cl)c(O)c(Cl)c2)SC(=S)N1Cc1ccccc1`?
NR1D1 modulator: 67; Neddyl block: inactive; PG9 binder: inactive; NR2E3 ag-2: inactive; NR1D1 mod conf: 51; RORg DNA counter: inactive

What do the screens show for `Cn1c(=O)c2c(ncn2CC(=O)OCC(=O)Nc2cccc(C#N)c2)n(C)c1=O`?
NR1D1 modulator: inactive; Neddyl block: inactive; PG9 binder: inactive; NR2E3 ag-2: inactive

What do the screens show for `Cc1ccc(C(=O)N2CCC(Cc3ccccc3)CC2)cc1S(=O)(=O)N1CCOCC1`?
NR1D1 modulator: inactive; Neddyl block: inactive; PG9 binder: inactive; NR2E3 ag-2: inactive

What do the screens show for `COC(=O)[C@]12C[C@H](CC(=O)NCc3cccc4ccccc34)C(=O)N(CCC3=CCCCC3)C1=C[C@H](C(C)C)O[C@@H]2C1CC1`?
NR1D1 modulator: inactive

Results for Cc1nc2ccc(NS(=O)(=O)c3ccc(F)cc3F)cc2s1 ?
NR2E3 ag-1: inactive; NR1D1 modulator: inactive; Neddyl block: inactive; PG9 binder: inactive; NR2E3 ag-2: inactive

Bioassay records from PubChem BioAssay.
